The text below walks through data of ChEMBL document CHEMBL4765251, “Efficient identification of novel anti-glioma lead compounds by machine learning models” (Eur J Med Chem, 2020).

For one data set, the system named is C6. Description: Antiproliferative activity against rat C6 cells assessed as cell growth inhibition measured after 72 hrs by SRB assay. Format: functional, cell-based. The note with it: C6, 72 h. In general terms: Sulforhodamine B stains cellular protein and so reports cell mass.
The test system of another data set is Astrocyte. Description: Cytotoxicity against Wistar rat astrocytes assessed as cell growth inhibition at 100 uM measured after 72 hrs by SRB assay. Type of data set: cell-based.
The subject of the next data set is U-251. Nature of the data set: Antiproliferative activity against human U251MG cells assessed as cell growth inhibition measured after 72 hrs by SRB assay. Format: functional, cell-based. To be noted: U-251, 72 h.
A short description of data set [1]: Selectivity index, ratio of CC50 for Wistar rat astrocytes to EC50 for human U-251 MG cells. In short, it runs like this:
(§1)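 Selectivity index is astrocyte CC50 divided by the glioma-line EC50, both from 72 h SRB assays. No index is given when astrocyte cytotoxicity could not be calculated at the highest concentration tested.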

Data set [2] in a line: Cytotoxicity against Wistar rat astrocytes assessed as cell growth inhibition measured after 72 hrs by SRB assay. Type of data set: cell-based, Astrocyte. In short, it runs like this:
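Primary astrocytes taken from the cortex of 2-day-old Wistar rats by mechanical dissociation, grown on poly-L-lysine in high-glucose DMEM and treated at 90% confluence (12-15 days). Exposed to 0.1-100 µM for 72 h, then SRB assay with absorbance read at 510 nm against DMSO controls. Mean ± SD of three independent assays.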

A short description of data set [3]: Selectivity index, ratio of CC50 for Wistar rat astrocytes to EC50 for human U87MG cells. The method, boiled down: as §1
In the next data set the test system is U-87 MG. Description: Antiproliferative activity against human U87MG cells assessed as cell growth inhibition measured after 72 hrs by SRB assay. Format: functional, cell-based, U-87MG ATCC. In short, it runs like this: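 U87MG human glioma cells grown in DMEM with 10% FBS at 37 °C, used up to 30 passages and treated at 40-50% confluence. Exposed to 0.1-100 µM for 72 h, with DMSO at most 0.1% final. TCA-fixed, stained with SRB, dye solubilized in Tris pH 10.5, read at 510 nm, expressed as % of DMSO controls. Mean ± SD of three independent assays.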

Data set [4] in a line: Selectivity index, ratio of CC50 for Wistar rat astrocytes to EC50 for rat C6 cells. The method, boiled down: as §1

A word on the EC50: it is the concentration giving half of the maximal effect. Regarding `O=C(/C=C/c1ccc(Cl)s1)c1ccc(-n2ccnc2)cc1`, the EC50 in the data set with C6 worked out at 14.5 µM; in the data set with U-251 it was 35.1 µM. Moreover, the Activity entry with Astrocyte is listed as “Non-Toxic”.

By CC50 is commonly meant the concentration at which the toxic effect on the cells reaches its halfway point. Take `O=C(/C=C/c1ccc([N+](=O)[O-])o1)c1ccc(I)cc1`: the half-maximal effective concentration (EC50) in the data set on C6 was determined as 2.1 µM; with U-251, 12.5 µM; in the data set with U-87 MG, 5.2 µM. Also, the “Ratio CC50/EC50” value is 5.4 in data set [1], 13.1 in data set [3] and 32.5 in data set [4]. In addition, in data set [2], the CC50 at 72 h was determined as 68.2 µM.

In the case of `C[N+](=O)c1ccc(/C=C/C(=O)c2ccc(N3CCOCC3)cc2)o1`, the values for the EC50 with C6, in the data set on U-251 and in the data set with U-87 MG were 6.6 µM, 37.8 µM and 9.8 µM, respectively. Also, the “Ratio CC50/EC50” value was 2 in data set [1], 7.7 in data set [3] and 11.5 in data set [4]. In data set [2], the CC50 at 72 h was found to be 75.8 µM.

`CC(=O)c1ccc(NCCC(=O)c2cccs2)cc1`: the figures for the EC50 in the data set with C6 and with U-251 were 46.6 µM and > 50 µM, respectively. Further, the Activity entry in the data set with Astrocyte is recorded as “Non-Toxic”.

As to `O=C(/C=C/c1ccco1)c1ccc(N2CCOCC2)cc1`, the figures for the EC50 with C6 and in the data set on U-251 were 23.6 µM and > 50 µM, respectively. Also, in the data set on Astrocyte, the Activity result is “Non-Toxic”.

On to `O=C(/C=C/c1ccc([N+](=O)[O-])o1)c1ccc(C2CCCCC2)cc1`, for which the 50% effective concentration (EC50) in the data set on C6 was found to be 5.1 µM; with U-251 it was 4.4 µM; in the data set on U-87 MG, 9.5 µM. Besides, the figures for the “Ratio CC50/EC50” value in data set [1], in data set [3] and in data set [4] were 13, 6 and 11.2, respectively. Besides, in data set [2], the CC50 at 72 h is 57.2 µM.

As for `O=C(/C=C/c1ccc(Cl)s1)c1ccc(N2CCCCC2)cc1`, the EC50 in the data set on C6 is 36.6 µM; in the data set on U-251, > 50 µM. Moreover, the Activity result with Astrocyte is given as “Non-Toxic”.

Regarding `O=C(/C=C/c1ccc([N+](=O)[O-])o1)c1ccc(N2CCCCC2)cc1`, the values for the EC50 in the data set with C6 and in the data set with U-251 were 48.7 µM and > 50 µM, respectively. Moreover, the Activity entry with Astrocyte is listed as “Non-Toxic”.

As to `CN(C)c1ccc(/C=C/C(=O)c2ccc(-c3ccccc3)cc2)cc1`, the figures for the EC50 in the data set on C6 and in the data set with U-251 were 49.5 µM and > 50 µM, respectively. Also, the Activity entry with Astrocyte is “Non-Toxic”.

Turning to `CC(C)Oc1ccc(C(=O)NC(=S)Nc2cccc3ccccc23)cc1`, the EC50 with C6 and in the data set with U-251 was > 50 µM each time. Besides, the Activity entry in the data set with Astrocyte was “Non-Toxic”.

Turning to `O=C(/C=C/c1ccco1)c1ccc(C2CCCCC2)cc1`, the EC50 in the data set with C6 is > 50 µM; with U-251, 26.4 µM. For the same compound, the Activity entry with Astrocyte was “Non-Toxic”.

On to `O=C(/C=C/c1cccc([N+](=O)[O-])c1)c1ccc(N2CCCCC2)cc1`, for which the EC50 in the data set with C6 came to 32.5 µM; in the data set with U-251, 20.3 µM. Also, the Activity entry in the data set with Astrocyte is on record as “Non-Toxic”.

Take `COc1ccc(/C=C/C(=O)c2cccc(Br)c2)cc1`: the EC50 in the data set with C6 came to 22.3 µM; in the data set on U-251, 32.1 µM. Moreover, the Activity result in the data set on Astrocyte is “Non-Toxic”.

As to `CCC(=O)Oc1cccc2ccc(/C=C/c3ccccc3[N+](=O)[O-])nc12`, the EC50 in the data set with C6 is 6.3 µM; with U-251, 10.1 µM; in the data set on U-87 MG it was 10.5 µM. In addition, the entries for the “Ratio CC50/EC50” value in data set [1], in data set [3] and in data set [4] were 5.4, 5.3 and 8.7, respectively. Further, in data set [2], the CC50 at 72 h came to 55.2 µM.

For the compound `O=C(/C=C/c1ccc([N+](=O)[O-])o1)c1ccc(-n2ccnc2)cc1`, the EC50 in the data set with C6 stood at 3.5 µM; in the data set with U-251, 22.6 µM; with U-87 MG it was 13.4 µM. Moreover, the “Ratio CC50/EC50” value is 2 in data set [1], 3.4 in data set [3] and 12.9 in data set [4]. Also, the CC50 at 72 h in data set [2] was 45.3 µM.

Consider `O=C(CS(=O)(=O)c1ccccc1)c1cc2ccccc2o1`, for which the EC50 in the data set on C6 and in the data set on U-251 was > 50 µM in each case. In the data set with Astrocyte, the Activity entry was “Non-Toxic”.

As to `Cc1ccc(S(=O)(=O)/N=C/c2ccc(F)cc2)cc1`, the EC50 was 48.9 µM in the data set with C6 and > 50 µM in the data set on U-251. Also, the Activity entry in the data set with Astrocyte is “Non-Toxic”.

With `Cc1ccc(S(=O)(=O)CC(=O)c2cccc([N+](=O)[O-])c2)cc1`, the EC50 in the data set with C6 and in the data set on U-251 was > 50 µM throughout. In addition, in the data set with Astrocyte, the Activity result is on record as “Non-Toxic”.

Take `CC(C)(C)c1ccc(C(=O)/C=C/c2ccc([N+](=O)[O-])o2)cc1`: the EC50 with C6 was found to be 28.6 µM; in the data set with U-251 it was 44.5 µM. Moreover, in the data set with Astrocyte, the Activity result was “Non-Toxic”.

As to `O=C(/C=C/c1ccc([N+](=O)[O-])cc1)c1ccc(N2CCCCC2)cc1`, the EC50 in the data set with C6 and in the data set with U-251 was > 50 µM in each case. In addition, in the data set with Astrocyte, the Activity entry was “Non-Toxic”.

As for `O=C(/C=C/c1ccc([N+](=O)[O-])s1)c1ccc(-n2ccnc2)cc1`, the results for the EC50 in the data set on C6, with U-251 and in the data set with U-87 MG were 1.9 µM, 9.4 µM and 10.1 µM, respectively. Besides, the “Ratio CC50/EC50” value in data set [1] stood at 4.3; in data set [3] it was 4; in data set [4], 21.3. In data set [2], the CC50 at 72 h was determined as 40.4 µM.

On to `COc1ccc(/C=C/C(=O)c2ccc(-c3ccccc3)cc2)cc1`, for which the EC50 with C6 and with U-251 was > 50 µM in each case. Further, the Activity result with Astrocyte is on record as “Non-Toxic”.

In the case of `O=C(/C=C/c1ccc([N+](=O)[O-])o1)c1ccc(N2CCCC2)cc1`, the EC50 with C6 worked out at 16.4 µM; with U-251, 35.9 µM; in the data set on U-87 MG it was 35.4 µM. For the same compound, the results for the “Ratio CC50/EC50” value in data set [1], in data set [3] and in data set [4] were 1.8, 1.8 and 4, respectively. Further, the CC50 at 72 h in data set [2] stood at 65.8 µM.

On to `Cc1no[n+]([O-])c1C(=O)c1no[n+]([O-])c1C(=O)c1no[n+]([O-])c1C`, for which the EC50 in the data set with C6 and in the data set on U-251 was > 50 µM throughout. Moreover, the Activity entry with Astrocyte is “Non-Toxic”.

For `O=C(/C=C/c1ccc([N+](=O)[O-])o1)c1ccc(Br)cc1`, the EC50 in the data set with C6 stood at 2.7 µM; in the data set on U-251, 21.4 µM; with U-87 MG, 12.6 µM. In addition, the results for the “Ratio CC50/EC50” value in data set [1], in data set [3] and in data set [4] were 3.9, 6.7 and 31.6, respectively. Also, the CC50 at 72 h in data set [2] is 85.4 µM.

Take `Cc1ccc(S(=O)(=O)CC(=O)c2ccc(Cl)cc2Cl)cc1`: the EC50 with C6 and with U-251 was > 50 µM each time. For the same compound, in the data set with Astrocyte, the Activity entry is “Non-Toxic”.

Take `CSc1ccc(C(=O)/C=C/c2ccco2)cc1`: the EC50 came out at 14.4 µM in the data set on C6, 24 µM in the data set on U-251 and 45.1 µM in the data set with U-87 MG. Besides, in data set [2], the CC50 at 72 h stood at 98 µM.

Take `Cc1ccc(N2C(=O)CC(Sc3ncccc3C(=O)O)C2=O)cc1Cl` (configuration not stated): the EC50 in the data set with C6 and with U-251 was > 50 µM throughout. Further, the Activity result in the data set on Astrocyte is given as “Non-Toxic”.

As for `Cc1ccc(C(=O)/C=C/c2ccco2)cc1`, the figures for the EC50 with C6, in the data set on U-251 and with U-87 MG were 7.8 µM, 23.3 µM and 19.2 µM, respectively. Besides, the CC50 at 72 h in data set [2] is > 100 µM.

For the compound `Cc1nonc1C(=O)c1no[n+]([O-])c1C(=O)c1nonc1C`, the EC50 with C6 and in the data set with U-251 was > 50 µM each time. Further, the Activity entry in the data set with Astrocyte is “Non-Toxic”.

Turning to `O=C(/C=C/c1ccc([N+](=O)[O-])o1)c1ccc(-c2ccccc2)cc1`, the EC50 in the data set on C6 turned out to be 17.7 µM; in the data set with U-251, 24.6 µM. Further, the Activity result with Astrocyte is listed as “Non-Toxic”.
